B1: tRNA (parent)
chain: GUUCCGUUGGCGUAAUGGUAACGCGUCUCCCUCCUAAGGAGAAGACUGCGGGUUCGAGUCCCGUACGGAACG

This sample holds only a part of the variants without activity.

The data set covers variants of B1. Kind of data set: yeast fitness relative to wild type (ratio to wild type); higher = fitter; tRNA-Arg(CCU), competitive growth, 37 C, YPD. The method, boiled down: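 Variants of the tRNA-Arg(CCU) gene were chemically synthesised with a 3% per-site mutation rate across 69 sites and placed at the native genomic locus in Saccharomyces cerevisiae. Six parallel replicates of the pooled strains were competed in YPD at 37°C for 24 hours, and gene amplicons from the start and end populations were read by 100-nucleotide paired-end sequencing. Darwinian fitness relative to wild type was derived from changes in genotype frequencies. Genotypes required ≥ 100 starting reads, and estimates < 0.5 were set to 0.5.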
Take A15C C46U C61U G67A: the yeast fitness was not above 0.5. Take G44C C49A: the yeast fitness came to 0.625. The same measure for U3C C62G: 0.853. Turning to A15G C29G C49U, the yeast fitness stood at 0.606. Regarding U3C G38C A65U C66U, the yeast fitness is 0.555.

With A20U A42C G56A, the yeast fitness was not above 0.5.

U19A C31G A36U A65U: the yeast fitness was not above 0.5.

As to U8A C60G G67A, the yeast fitness is not above 0.5. Regarding C24U A43U, the yeast fitness was 1.01. For G25A C31U A42G C62U A69C, the yeast fitness was not above 0.5.

For the variant A20G C55G, the yeast fitness worked out at 0.586. With C11U A21G C24A G52A C60A A69G, the yeast fitness amounted to 0.523.

As to G9C G10A C29U A37U C62U G67A A70C, the yeast fitness is not above 0.5. The same measure for G23A C24G: not above 0.5; for G6A A20G C30U C55U: not above 0.5; for U16A U19A C46U: 1. For U13A G58C C60U C66G, the yeast fitness was found to be 0.574. Take G6C A36U: the yeast fitness worked out at 0.653.

With C33U A40C, the yeast fitness came out at 0.777. Take G9C U13A G25A A40C A57C C61A: the yeast fitness was not above 0.5. On to G9C C11G, for which the yeast fitness came out at 0.525. As to A37U A45U U47C, the yeast fitness was not above 0.5. Turning to U2A G56C A57G G68U, the yeast fitness is not above 0.5.

With G10A A14G A70C, the yeast fitness is 0.535. With A20U C55G C62U, the yeast fitness was determined as 0.508. On to C31U A40C G56A A57U, for which the yeast fitness is not above 0.5.

Regarding G6A G10C A15U A70G, the yeast fitness was not above 0.5.

Take C46A C60G: the yeast fitness was found to be 0.684. Take U35C C61U: the yeast fitness turned out to be 0.968. U8G U16G C62G: the yeast fitness turned out to be 0.616. Under G10C U26A G38A A40U stands not above 0.5. As to C30U G39C U64C, the yeast fitness was determined as 0.528. For C34G A43U C49A A69U, the yeast fitness worked out at 0.584. With C22A C27U A43G C46G C49U A69C, the yeast fitness was not above 0.5. U3G C22U C27U G56A: the yeast fitness was not above 0.5. Take U8A G63A: the yeast fitness amounted to 0.597. The same measure for U8C G9U C29A C34G A36G A40C U47A U64C: not above 0.5; for G51A U59A C62G: not above 0.5. In the case of A57C G58C U59G C66U, the yeast fitness came to 0.606. Regarding C4U C11A U28A C31U G51C, the yeast fitness is 0.622. As for A21C U32A C34U, the yeast fitness was not above 0.5.

C5A C24G G56A C62A: the yeast fitness is not above 0.5. Under U59A C62G stands 0.563; under U3C C27U G58C A69C, 0.793; under U7A C33G C60G G63A, not above 0.5. Under C4U C22U C31U C60G stands 0.545; under G18A C60U A65G, not above 0.5; under G12C U16C, 0.771. C4U G44A: the yeast fitness is 1.05.

For the variant C29G A40U C61U C66U, the yeast fitness is not above 0.5. Turning to A20U A45G, the yeast fitness was determined as 0.843.

With C22G G52A U64C, the yeast fitness came out at 0.537. For the variant G17C C24G C46G U59C, the yeast fitness is not above 0.5.

Regarding C11G A15C U47G, the yeast fitness is not above 0.5. In the case of G12C C33G A36G G44C, the yeast fitness is not above 0.5. For the variant U8C C30U C31A C33G A42G C60A, the yeast fitness was not above 0.5. On to C30G C31U C46U, for which the yeast fitness is 0.609. On to A15G A21C C49U, for which the yeast fitness is not above 0.5. Under G12C G39C A43G stands not above 0.5; under C5A G63A C66U, 0.651; under A21U C33U A57C, not above 0.5.

On to C5G A20U U28G, for which the yeast fitness is not above 0.5. Turning to U2C G17C G23A G52A C61U, the yeast fitness was not above 0.5. Under C30G G51A stands 0.566.

As to C11G C61G A69U, the yeast fitness was not above 0.5. Under A14U G23U U59A stands not above 0.5.

As for C11G C33U, the yeast fitness is not above 0.5.

For G9C A65C A70U, the yeast fitness came to 0.539. Under A36U G39C A57U stands not above 0.5; under U47C G58C A65C, 0.614; under U7A A20G C61A, 0.616.

As to G23C C29G A43U G50A A57G, the yeast fitness is not above 0.5. The same measure for C11U C22U C55U: 0.681; for G12A C49U G56A C61G: not above 0.5; for U26C C62U: 0.823. Turning to A15G U19C C46G C55U, the yeast fitness was not above 0.5. Under U32C C34G A42U stands not above 0.5. G17C C22G C29A C46U A65C: the yeast fitness was not above 0.5.

On to A14G U54G A70C, for which the yeast fitness is not above 0.5. In the case of A43U A69C A70C, the yeast fitness turned out to be 0.601. For G44A A45C U53A C55A U59C C62U, the yeast fitness is not above 0.5. Consider G25A G41C C66U, for which the yeast fitness turned out to be 0.755.

As for U2C A65U G67A, the yeast fitness was 0.698. Consider U7G G56C C60U G67C, for which the yeast fitness was not above 0.5.

For the variant A14U C24G A42C, the yeast fitness amounted to 0.531. Under U2C C24G U53G A57G stands not above 0.5; under U7C G9A A20U A36G C55G, not above 0.5; under C29G C31G A37C C66A, 0.575. On to A21U U54A A69U, for which the yeast fitness is not above 0.5. Consider A14G A15G G56A, for which the yeast fitness came out at 0.567. As for C55U A57G, the yeast fitness was 0.747. For G25C G56A, the yeast fitness came out at 0.962. For A40G C55G, the yeast fitness is 0.621. As for C4A C31A U35C A45U A69U, the yeast fitness was not above 0.5. Take C5U U8A A57U: the yeast fitness is not above 0.5. In the case of C5A U35G G41A G56A C66U, the yeast fitness is not above 0.5. Under G23C C49G A70C stands not above 0.5; under A37G, 0.734.

In the case of C22A U26A C29G C34G A65G A69C, the yeast fitness was not above 0.5. For the variant A21G C61G, the yeast fitness worked out at 0.654.

With U32A C34G, the yeast fitness was not above 0.5. Take G12C A20C C34G U54G: the yeast fitness was not above 0.5. The same measure for U16A C22U A69U: 0.64; for G50A U53C C62A A69U: 0.517. On to C46A C55U, for which the yeast fitness was found to be 0.758.

In the case of A14C A15G C46G A69G, the yeast fitness is not above 0.5.

Take U3A G6C C34G G38C A45G U59G: the yeast fitness is not above 0.5. On to A14U U26G, for which the yeast fitness was found to be 0.675. Under U8G U19A U54A A57U G68C stands not above 0.5. Turning to C4U A36U A40C G68A, the yeast fitness was not above 0.5. Take C22G U32C A42C G48C C55G: the yeast fitness was not above 0.5.

Consider C11A C27G, for which the yeast fitness is 0.589. G10A A45U U53G A65C: the yeast fitness is not above 0.5. Under C5U C46G C62U C66G stands 0.538; under A20U G38A C55U A65G, not above 0.5.

With C4G G10C C24U C34U A36U C46A, the yeast fitness was not above 0.5. Regarding U35A A36U A57G, the yeast fitness is not above 0.5. Regarding U2C U16A A42G, the yeast fitness is 0.649. In the case of U26A C30A C34A G48C G68U, the yeast fitness was not above 0.5.

As for C11A C24A A36G G48A, the yeast fitness was not above 0.5. As to U7A A45G C61A A70G, the yeast fitness is not above 0.5. Turning to C11A C27A C33G A42C C66U, the yeast fitness was not above 0.5. Consider C22U U28C C61A C62U, for which the yeast fitness was not above 0.5.

Turning to A43G A69U, the yeast fitness worked out at 1.04. In the case of C46G G58A U59G, the yeast fitness is not above 0.5. Take U26C A45U U53A U59A: the yeast fitness came out at 0.512. Turning to U26G G58A, the yeast fitness is 0.881. G6C G17C C31G A36G U59C: the yeast fitness was found to be 0.599.

With U2A C49A, the yeast fitness amounted to 0.637. As to C11U U13C A42U G63A, the yeast fitness was not above 0.5. Under C46A G56A stands 1.01; under A14G A40G G41A A45U U47C, not above 0.5. On to A37G C55A, for which the yeast fitness is not above 0.5.

As to A20U A43C G48A C62U, the yeast fitness was 0.787.

As for C5G U7G G38A A40C G56A C60U C61G, the yeast fitness is not above 0.5. For the variant A20G U64C C66G, the yeast fitness was not above 0.5. In the case of C46U G51C, the yeast fitness stood at 0.571. With C5G A42G C60G C61G, the yeast fitness worked out at 0.669. As to U2C G25C, the yeast fitness stood at 0.953. Regarding A21G C22G C29G, the yeast fitness is not above 0.5. Consider C11G G39C U47C, for which the yeast fitness is not above 0.5. C11U C31G C46A: the yeast fitness turned out to be 0.629. Consider G10A G39U A57C A70U, for which the yeast fitness is not above 0.5.

Take C4A A15G C33U C62U: the yeast fitness is not above 0.5. As to U8G G10A C62G, the yeast fitness is not above 0.5. Under G18A C49A stands 0.606; under G6A G50U, 0.826. The same measure for G25C U26G A36G C46G A70U: not above 0.5.

On to C34G C49G C61U A69G, for which the yeast fitness turned out to be 0.567.

With U2A G17C A57C G63C C66U, the yeast fitness is not above 0.5. In the case of G25A G50U, the yeast fitness is 0.826.

In the case of G12C C27A A37G C49U G63A, the yeast fitness was not above 0.5. U2C A14C C46A A65G: the yeast fitness is not above 0.5.

As to C4A C5A C60A, the yeast fitness was 0.671. U8G C11G U32A G67C: the yeast fitness is not above 0.5. As to C22U C27G U28G U32G, the yeast fitness is not above 0.5. With A14G C24G A42C, the yeast fitness amounted to 0.512. In the case of C30A A42C A70C, the yeast fitness is 0.819. For the variant C31A C62A A70C, the yeast fitness amounted to 0.548. Regarding G12A A20U G56C G58C, the yeast fitness is not above 0.5. For G10A G44A U54C C61U G67A, the yeast fitness is not above 0.5. U8C G9C U13A G25A A40C A57C C61A G67A: the yeast fitness is not above 0.5. For G41A C49A G50C G68C, the yeast fitness was not above 0.5. In the case of C24G G63C A65U, the yeast fitness is 0.596. As to A15G C24A C29G U35G G41C C62U U64A, the yeast fitness is not above 0.5. Under U13A G41C A42G G67A stands not above 0.5; under C27A U47C U64C A70C, 0.535.

The values above are taken from the RNAGym collection of RNA variant scans (doi:10.1126/science.aae0568).
